In paper PMC12257300 (RSC Advances, 2025):
*: point of attachment. Fmoc = O=C(OCC1c2ccccc2-c2ccccc21)*

Key:
[1] = Gelation by inverted tube test / minimum gelation concentration; format: physicochemical; conditions: 1 w/v% of sequence + 1 w/v% H-FQFQFK-NH2 in PBS
How it was run: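 Gels formed by adding PBS to the peptide acetate salt in a tube, then repeated vortexing (1 min) and sonication (5 min), and resting overnight at room temperature before assessment.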

[2] = soft Fmoc-WWRR-NH2 based hydrogels; cited from earlier work
[3] = Rheology, shear recovery experiment; format: physicochemical; conditions: 2 w/v% P4 biogel, shear strain 50%, 1 Hz, 25 °C
How it was run: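 Hydrogel (350 μL) loaded on a 25 mm plate and rested 5 min. G′ and G′′ were recorded for 60 s at 1 Hz and 1% strain, then strain was raised to 50% for 30 s. The cycle was repeated 4 times under a 1 N normal force at 25 °C, in threefold.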

Substance	Gelation behavior of co-formulation with parent peptide (inverted tube test) [1]	other results
H-WRWRFQFQFK-NH2 [P2, H-WRWRFQFQFK-NH2]	self-supporting hydrogels	–
H-RRWWQFQFK-NH2 [P5, H-RRWWQFQFK-NH2]	self-supporting hydrogels	–
Fmoc-WWRR-NH2	–	Storage modulus G′ of reported hydrogel [2]: ~100 Pa
H-RWRWQFQFK-NH2 [P4, H-RWRWQFQFK-NH2]	–	tan δ at increased shear strain [3]: 0.6
